# Source: ChEMBL document CHEMBL1158783, “Neoflavonoids and related constituents from Nepalese propolis and their nitric oxide production inhibitory activity” (J Nat Prod, 2005)
# System: J774.1
# Assay: Inhibition of LPS-induced NO production in mouse J774.1 cells after 24 hrs by Griess reagent assay
# Type: functional, cell-based
# Conditions: J774.1, 24 h; call rule not given here
# Outline: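 J774.1 cells grown in RPMI 1640 with penicillin G, streptomycin and 10% FCS, seeded at 1 × 10⁵ cells/well and left to adhere for 2 h at 37 °C, 5% CO₂. Fresh medium with LPS (10 µg/mL) plus compound was then added for 24 h. Supernatant nitrite was read with Griess reagent (10 min, room temperature, A550), medium-blank corrected, and compared with an LPS-only control. IC50 taken from the mean of four determinations.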
row,IC50,SMILES
1,10.2 µM,C=C[C@H](C1=CC(=O)C(OC)=CC1=O)c1ccccc1
2,9.6 µM,C=CC(c1ccccc1)[C@H]1C[C@@H](O)[C@@H](OC)CC1=O (stereo not given in full)
3,15.4 µM,COc1cc(O)c(C(=O)c2ccccc2)cc1O [CEAROIN]
4,8.4 µM,C=C[C@@H](c1ccccc1)c1ccc(O)c(O)c1
5,5.4 µM,COc1ccc2c(c1)O[C@H]1c3ccc(O)c(O)c3OC[C@@H]21
6,13.2 µM,C=C[C@@H](c1ccccc1)[C@@H]1C[C@@H](O)[C@@H](OC)CC1=O
7,100 µM,C=C[C@@H](c1ccccc1)[C@@H]1C[C@@H](O)[C@@H](OC)C[C@@H]1O
8,48.5 µM,C=CC(c1ccccc1)[C@@H]1C[C@H](O)C(OC)=CC1=O (stereo not given in full)
9,2.3 µM,C=CC(c1ccccc1)[C@H]1C[C@@H](O)C[C@@H](OC)C1=O (stereo not given in full)
10,5.5 µM,C=C[C@@H](c1ccccc1)c1ccc(O)cc1O
11,4.8 µM,O=C(/C=C/c1ccc(O)c(O)c1)OCCc1ccccc1 [CAFFEIC ACID PHENETHYL ESTER]
12,6.3 µM,C=CC(c1ccccc1)c1cc(O)c(OC)cc1O (stereo not given) [OBTUSAQUINOL]
13,29.3 µM,O=C(/C=C/c1ccc(O)cc1)c1ccc(O)cc1O [ISOLIQUIRITIGENIN]
14,19.2 µM,COC1=CC(=O)CCC1(O)C/C=C/c1ccccc1 (stereo not given)
15,3.4 µM,COc1ccc2c(c1O)O[C@@H]1c3ccc(O)cc3OC[C@H]21
16,0.5 µM,C=CC(c1ccccc1)[C@@H]1C[C@@H](O)C=CC1=O (stereo not given in full)
17,9.6 µM,C=C[C@H](c1ccccc1)[C@@H]1C[C@@H](O)[C@@H](OC)CC1=O
18,0.5 µM,C=CC(c1ccccc1)[C@H]1C[C@@H](O)C=CC1=O (stereo not given in full)

# System: not listed separately
# Assay: Cytotoxicity against mouse J774.1 cells at > 50 uM by MTT assay
# Type: cell-based
# Conditions: not given
row,SMILES,Activity
1,C=CC(c1ccccc1)[C@@H]1C[C@@H](O)C=CC1=O (stereo not given in full),Active
2,C=CC(c1ccccc1)[C@H]1C[C@@H](O)C=CC1=O (stereo not given in full),Active
